Data reported in ChEMBL document CHEMBL1138555, “N-acylated and N,N'-diacylated imidazolidine-2-thione derivatives and N,N'-diacylated tetrahydropyrimidine-2(1H)-thione analogues: synthesis and antiproliferative activity” (Eur J Med Chem, 2009).
Activity calls are given as the source filed them. The rule behind the calls is not given here.

Legend:
SW-620 = assay: Growth inhibition of human SW620 cells after 48 hrs by sulforhodamine B assay; type: functional; conditions: SW-620, 48 h
Outline: (§1)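 NCI in vitro panel screen. Compounds tested at five 10-fold dilutions, 10^-4 to 10^-8 M. Cells in 96-well plates were exposed for the last 48 h of a 72 h incubation. Viability/growth was read by sulforhodamine B protein assay. GI50 is the concentration giving 50% growth inhibition. Values beyond the tested range are reported as greater or less than the maximum or minimum concentration.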

HL-60(TB) = assay: Growth inhibition of human HL-60(TB) cells after 48 hrs by sulforhodamine B assay; type: functional; conditions: HL-60, 48 h
Outline: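 NCI 60-cell-line screen protocol: cells exposed to compound at five 10-fold dilutions from 10^-4 to 10^-8 M for the last 48 h of a 72 h incubation. Sulforhodamine B protein assay estimated viability/growth. GI50 (50% growth inhibition) derived; where not reached or exceeded, reported as greater or less than the highest or lowest concentration tested.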

MDA-MB-435 = assay: Growth inhibition of human MDA-MB-435 cells after 48 hrs by sulforhodamine B assay; type: functional; conditions: MDA-MB-435, 48 h
Outline: (§2)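 NCI screen panel. Five 10-fold concentrations from 10^-4 to 10^-8 M. Exposure for the last 48 h of a 72 h incubation. Growth estimated by sulforhodamine B protein assay. GI50 is the concentration giving 50% growth inhibition. Where that level was not reached or was exceeded, the value is given as above or below the highest or lowest concentration tested.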

SF-295 = assay: Growth inhibition of human SF295 cells after 48 hrs by sulforhodamine B assay; type: functional; conditions: SF-295, 48 h; outline: as §2
IGROV-1 = assay: Growth inhibition of human IGROV1 cells after 48 hrs by sulforhodamine B assay; type: functional; conditions: IGROV-1, 48 h; outline: as §2
786-0 = assay: Growth inhibition of human 786-0 cells after 48 hrs by sulforhodamine B assay; type: functional; conditions: 786-0, 48 h; outline: as §2
NCI-H522 = assay: Growth inhibition of human NCI-H522 cells after 48 hrs by sulforhodamine B assay; type: functional; conditions: NCI-H522, 48 h; outline: as §2
HT-29 = assay: Growth inhibition of human HT-29 cells after 48 hrs by sulforhodamine B assay; type: functional; conditions: HT-29, 48 h; outline: as §2
T47D = assay: Growth inhibition of human T47D cells after 48 hrs by sulforhodamine B assay; type: functional; outline: as §1
NCI-H23 = assay: Growth inhibition of human NCI-H23 cells after 48 hrs by sulforhodamine B assay; type: functional; conditions: NCI-H23, 48 h; outline: as §2
UACC-257 = assay: Growth inhibition of human UACC257 cells after 48 hrs by sulforhodamine B assay; type: functional; conditions: UACC-257, 48 h; outline: as §1
LOX IMVI = assay: Growth inhibition of human LOXIMVI cells after 48 hrs by sulforhodamine B assay; type: functional; outline: as §2
HCT-15 = assay: Growth inhibition of human HCT15 cells after 48 hrs by sulforhodamine B assay; type: functional; conditions: HCT-15, 48 h; outline: as §2
TK-10 = assay: Growth inhibition of human TK10 cells after 48 hrs by sulforhodamine B assay; type: functional; conditions: TK-10, 48 h; outline: as §1
RXF 393 = assay: Growth inhibition of human RXF393 cells after 48 hrs by sulforhodamine B assay; type: functional; conditions: RXF 393, 48 h; outline: as §2
NCI-H460 = assay: Growth inhibition of human NCI-H460 cells after 48 hrs by sulforhodamine B assay; type: functional; conditions: NCI-H460, 48 h; outline: as §2
HOP-62 = assay: Growth inhibition of human HOP62 cells after 48 hrs by sulforhodamine B assay; type: functional; conditions: HOP-62, 48 h; outline: as §2
OVCAR-4 = assay: Growth inhibition of human OVCAR4 cells after 48 hrs by sulforhodamine B assay; type: functional; conditions: OVCAR-4, 48 h; outline: as §2
SK-MEL-5 = assay: Growth inhibition of human SK-MEL-5 cells after 48 hrs by sulforhodamine B assay; type: functional; conditions: SK-MEL-5, 48 h; outline: as §2
M14 = assay: Growth inhibition of human M14 cells after 48 hrs by sulforhodamine B assay; type: functional; conditions: M14, 48 h; outline: as §2
COLO 205 = assay: Growth inhibition of human COLO205 cells after 48 hrs by sulforhodamine B assay; type: functional; conditions: COLO 205, 48 h; outline: as §2
SNB-19 = assay: Growth inhibition of human SNB19 cells after 48 hrs by sulforhodamine B assay; type: functional; conditions: SNB-19, 48 h; outline: as §1
ACHN = assay: Growth inhibition of human ACHN cells after 48 hrs by sulforhodamine B assay; type: functional; outline: as §2
UACC-62 = assay: Growth inhibition of human UACC62 cells after 48 hrs by sulforhodamine B assay; type: functional; conditions: UACC-62, 48 h; outline: as §1
MCF7 = assay: Growth inhibition of human MCF7 cells after 48 hrs by sulforhodamine B assay; type: functional; conditions: MCF7, 48 h; outline: as §2
SK-MEL-28 = assay: Growth inhibition of human SK-MEL-28 cells after 48 hrs by sulforhodamine B assay; type: functional; conditions: SK-MEL-28, 48 h; outline: as §2
SK-MEL-2 = assay: Growth inhibition of human SK-MEL-2 cells after 48 hrs by sulforhodamine B assay; type: functional; conditions: SK-MEL-2, 48 h; outline: as §2
EKVX = assay: Growth inhibition of human EKVX cells after 48 hrs by sulforhodamine B assay; type: functional; outline: as §2
SF-268 = assay: Growth inhibition of human SF268 cells after 48 hrs by sulforhodamine B assay; type: functional; conditions: SF-268, 48 h; outline: as §2
HOP-92 = assay: Growth inhibition of human HOP92 cells after 48 hrs by sulforhodamine B assay; type: functional; conditions: HOP-92, 48 h; outline: as §2
MOLT-4 = assay: Growth inhibition of human MOLT4 cells after 48 hrs by sulforhodamine B assay; type: functional; conditions: MOLT-4, 48 h; outline: as §2
DU-145 = assay: Growth inhibition of human DU145 cells after 48 hrs by sulforhodamine B assay; type: functional; conditions: DU-145, 48 h; outline: as §2
K562 = assay: Growth inhibition of human K562 cells after 48 hrs by sulforhodamine B assay; type: functional; conditions: K562, 48 h; outline: as §2
Malme-3M = assay: Growth inhibition of human MALME-3M cells after 48 hrs by sulforhodamine B assay; type: functional; outline: as §2
A549 = assay: Growth inhibition of human A549 cells after 48 hrs by sulforhodamine B assay; type: functional; conditions: A549, 48 h; outline: as §2
KM12 = assay: Growth inhibition of human KM12 cells after 48 hrs by sulforhodamine B assay; type: functional; conditions: KM12, 48 h; outline: as §2
BT-549 = assay: Growth inhibition of human BT549 cells after 48 hrs by sulforhodamine B assay; type: functional; conditions: BT-549, 48 h; outline: as §2
HCT-116 = assay: Growth inhibition of human HCT116 cells after 48 hrs by sulforhodamine B assay; type: functional; conditions: HCT-116, 48 h; outline: as §2
UO-31 = assay: Growth inhibition of human UO31 cells after 48 hrs by sulforhodamine B assay; type: functional; conditions: UO-31, 48 h; outline: as §1
MT4 = assay: Antiproliferative activity against human MT4 cells assessed as reduction of growth by MTT assay; type: functional, cell-based
Outline: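 MT-4 lymphoblastoid T cells (ATCC) in RPMI 1640 with 10% FCS, penicillin/streptomycin, checked for mycoplasma. 1 × 10⁴ mock-infected cells per well with serial dilutions from a 100 mM DMSO stock. Incubated 4 days at 37 °C, viable cells counted by MTT. IC50 versus untreated controls by linear regression. Mean of three separate experiments.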

NCI-H322M = assay: Growth inhibition of human NCI-H322M cells after 48 hrs by sulforhodamine B assay; type: functional; outline: as §2
SR = assay: Growth inhibition of human SR cells after 48 hrs by sulforhodamine B assay; type: functional; outline: as §1
SK-OV-3 = assay: Growth inhibition of human SKOV3 cells after 48 hrs by sulforhodamine B assay; type: functional; conditions: SK-OV-3, 48 h; outline: as §2
OVCAR-3 = assay: Growth inhibition of human OVCAR-3 cells after 48 hrs by sulforhodamine B assay; type: functional; conditions: OVCAR-3, 48 h; outline: as §2
[1] = Growth inhibition of human […] cells after 48 hrs by sulforhodamine B assay; type: functional; outline: as §2
NCI/ADR-RES = assay: Growth inhibition of human NCI/ADR-RES cells after 48 hrs by sulforhodamine B assay; type: functional; outline: as §2
U-251 = assay: Growth inhibition of human U251 cells after 48 hrs by sulforhodamine B assay; type: functional; conditions: U-251, 48 h; outline: as §1
MDA-MB-231 = assay: Growth inhibition of human MDA-MB-231 cells after 48 hrs by sulforhodamine B assay; type: functional; conditions: MDA-MB-231, 48 h; outline: as §2
PC-3 = assay: Growth inhibition of human PC3 cells after 48 hrs by sulforhodamine B assay; type: functional; conditions: PC-3, 48 h; outline: as §2
SN12C = assay: Growth inhibition of human SN12C cells after 48 hrs by sulforhodamine B assay; type: functional; outline: as §1
OVCAR-8 = assay: Growth inhibition of human OVCAR8 cells after 48 hrs by sulforhodamine B assay; type: functional; conditions: OVCAR-8, 48 h; outline: as §2
CAKI-1 = assay: Growth inhibition of human Caki1 cells after 48 hrs by sulforhodamine B assay; type: functional; conditions: CAKI-1, 48 h; outline: as §2
[2] = tested on: Human immunodeficiency virus 1; assay: Antiviral activity against HIV1 in human MT4 cells assessed as prevention of virus-induced cytopathogenicity; type: functional, organism-based
Outline: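 MT-4 cells, 1 × 10⁴ per well, with serial compound dilutions from a 100 mM DMSO stock. Infected with HIV-1 at 100 CCID50. Four-day incubation at 37 °C, then viable cells measured by MTT. Read-out is inhibition of virus-induced cytopathogenicity, assessed at non-cytotoxic concentrations.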

N#C/C(=C\N1CCN(C(=O)c2ccco2)C1=S)C(N)=O
GI50 (SW-620): 22.1 µM
GI50 (HL-60(TB)): 22 µM
GI50 (MDA-MB-435): 14.6 µM
GI50 (SF-295): 32.1 µM
GI50 (IGROV-1): 24 µM
GI50 (786-0): 18 µM
GI50 (NCI-H522): 18.7 µM
GI50 (HT-29): 24.1 µM
GI50 (T47D): 9.3 µM
GI50 (NCI-H23): 21.4 µM
GI50 (UACC-257): 23.3 µM
GI50 (LOX IMVI): 2.5 µM
GI50 (HCT-15): 3.8 µM
GI50 (TK-10): 12.1 µM
GI50 (RXF 393): 19.2 µM
GI50 (NCI-H460): 4 µM
GI50 (HOP-62): 25.6 µM
GI50 (OVCAR-4): 18.5 µM
GI50 (SK-MEL-5): 16.5 µM
GI50 (M14): 16.5 µM
GI50 (COLO 205): 24.9 µM
GI50 (SNB-19): 36.4 µM
GI50 (ACHN): 11 µM
GI50 (UACC-62): 14 µM
GI50 (MCF7): 1.7 µM
GI50 (SK-MEL-28): 15.8 µM
GI50 (SK-MEL-2): 24.4 µM
GI50 (EKVX): 0.3 µM
GI50 (SF-268): 11.7 µM
GI50 (HOP-92): 25.5 µM
GI50 (MOLT-4): 39.8 µM
GI50 (DU-145): 29.8 µM
GI50 (K562): 9.1 µM
GI50 (Malme-3M): 12.5 µM
GI50 (A549): 34.5 µM
GI50 (KM12): 7.5 µM
GI50 (BT-549): 22.5 µM
GI50 (HCT-116): 21.2 µM
GI50 (UO-31): 23.5 µM
IC50 (MT4): 4 µM
GI50 (NCI-H322M): 17.6 µM
GI50 (SR): 3 µM
GI50 (SK-OV-3): 42.6 µM
GI50 (OVCAR-3): 19 µM
GI50 [1]: 12.4 µM
GI50 (NCI/ADR-RES): 25.4 µM
GI50 (U-251): 11.5 µM
GI50 (MDA-MB-231): 13.1 µM
GI50 (PC-3): 35.6 µM
GI50 (SN12C): 12 µM
GI50 (OVCAR-8): 43.6 µM
GI50 (CAKI-1): 11.8 µM

N#C/C(=C\N1CCNC1=S)C(=O)c1ccccc1
Activity [2]: inactive

CC(=O)/C(=C/N1CCNC1=S)C(=O)c1ccccc1
Activity [2]: inactive

O=C(C(=CN1CCNC1=S)C(=O)c1ccccc1)c1ccccc1
Activity [2]: inactive
